The values that follow come from ChEMBL document CHEMBL1130393, “Antitumor agents. 178. Synthesis and biological evaluation of substituted 2-aryl-1,8-naphthyridin-4(1H)-ones as antitumor agents that inhibit tubulin polymerization” (J Med Chem, 1997).

In assay [1] the test system is Panel breast (Carcinoma cell lines). As to the kind of experiment: log molar concentration required to cause total growth inhibition of breast tumor cell lines. It counts as functional. The following applies: Homo sapiens, read-out: Log TGI (converted). In short, it runs like this: (§1)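 TGI from the NCI 60 human tumor cell line in vitro screen: log of the molar drug concentration causing total growth inhibition, reported for the named cell panel.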

In a further assay the test system is CAKI-1. As to the kind of experiment: in vitro antitumor activity against CAKI-1 tumor cell lines. It counts as functional. The following applies: Homo sapiens.
Assay [2] concerns Panel CNS (Carcinoma cell lines). In words: log molar concentration required to cause total growth inhibition of CNS cancer cell lines. It counts as functional. The following applies: Homo sapiens, read-out: Log TGI (converted). In short, it runs like this: as §1
Assay [3] concerns Panel colon (Carcinoma cell lines). As to the kind of experiment: log molar concentration required to cause total growth inhibition of colon tumor cell lines. The following applies: Homo sapiens, read-out: Log TGI (converted). It counts as functional. In short, it runs like this: as §1
Another assay has as its system HCT-116. In words: in vitro antitumor activity against HCT116 tumor cell lines. The class given is functional. The following applies: Homo sapiens.
The subject of the next assay is HL-60. In words: in vitro antitumor activity against HL-60(TB) tumor cell lines. The following applies: Homo sapiens. The class given is functional.
Assay [4] has as its system Tumor Cell line. As to the kind of experiment: in vitro antitumor activity against NCI 's human tumor cell lines. It counts as functional. The following applies: read-out: Average log GI50 (converted). The gist of the method: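 NCI in vitro screen of 60 human tumor cell lines. […] The value is calculated from all cell lines tested.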
The next assay relates to MDA-MB-435. In words: in vitro antitumor activity against MAD-MB-435NCI 's human tumor cell lines. It counts as functional.
Assay [5] relates to Tumor Cell line. In words: log molar concentration required to cause total growth inhibition of leukemic tumor cell lines. It counts as functional. The following applies: Homo sapiens, read-out: Log TGI (converted). In short, it runs like this: as §1
Another assay deals with MDA-N. In words: in vitro antitumor activity against MDA-N tumor cell lines. It counts as functional. The following applies: Homo sapiens.
A further assay deals with Melanoma tumor cell line. As to the kind of experiment: log molar concentration required to cause total growth inhibition of melanomic tumor cell lines. The class given is functional. The following applies: Homo sapiens, read-out: Log TGI (converted). The gist of the method:
as §1

For a further assay, the system named is NCI-H460. In words: in vitro antitumor activity against NCI-H460 tumor cell lines. It counts as functional. The following applies: Homo sapiens.
For another assay, the system named is OVCAR-3. As to the kind of experiment: in vitro antitumor activity against OVCAR-3 tumor cell lines. The following applies: Homo sapiens. It counts as functional.
A further assay concerns NSCLC. In words: log molar concentration required to cause total growth inhibition of non-small cell lung tumor cell lines. It counts as functional. The following applies: Homo sapiens, read-out: Log TGI (converted). In short, it runs like this: as §1
Another assay relates to PC-3. As to the kind of experiment: in vitro antitumor activity against PC-3 tumor cell lines. The following applies: Homo sapiens. It counts as functional.
Assay [6] relates to Panel prostate (Carcinoma cell lines). As to the kind of experiment: log molar concentration required to cause total growth inhibition of prostate tumor cell lines. The following applies: Homo sapiens, read-out: Log TGI (converted). It counts as functional. The gist of the method: as §1
Assay [7] concerns Panel renal (Carcinoma cell lines). In words: log molar concentration required to cause total growth inhibition of renal tumor cell lines. It counts as functional. The following applies: Homo sapiens, read-out: Log TGI (converted). In short, it runs like this: as §1
The subject of the next assay is SF-295. In words: in vitro antitumor activity against SF-295 tumor cell lines. The class given is functional. The following applies: Homo sapiens.
A further assay concerns SK-MEL-5. In words: in vitro antitumor activity against SK-MEL-5 tumor cell lines. The following applies: Homo sapiens. The class given is functional.
The subject of the next assay is U-251. As to the kind of experiment: in vitro antitumor activity against U-251 tumor cell lines. The class given is functional. The following applies: Homo sapiens.
For another assay, the target named is Tubulin (Bos taurus, UniProt Q6B856+Q862L2+Q862F3). As to the kind of experiment: Inhibition of tubulin polymerization. It counts as functional.
The subject of assay [8] is Tumor Cell line. As to the kind of experiment: log molar concentration required to cause total growth inhibition of NCI 's human tumor cell lines. The class given is functional. The following applies: read-out: Log TGI (converted). In short, it runs like this:
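NCI 60 human tumor cell line in vitro screen. TGI is the log molar concentration giving total growth inhibition, calculated from all cell lines tested.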

Assay [9] has as its system Panel ovarian (Carcinoma cell lines). As to the kind of experiment: log molar concentration required to cause total growth inhibition of ovarian tumor cell lines. It counts as functional. The following applies: Homo sapiens, read-out: Log TGI (converted). In short, it runs like this:
as §1

Assay [10] has as its system Tumor Cell line. In words: In vitro antitumor activity against NCI 's human tumor cell lines. It counts as functional. In short, it runs like this:
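Tested in the NCI 60 human tumor cell line in vitro screen. […] The value is calculated from all cell lines tested, as an average log GI50.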

A further assay deals with Tubulin (Bos taurus) (UniProt Q6B856+Q862L2+Q862F3). As to the kind of experiment: Inhibition of radiolabeled colchicine binding to tubulin. The class given is protein assay. Also on record: concentration or dose not given beside the values. The following applies: concentration not given here. The gist of the method: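 Measured by DEAE-cellulose filter binding. The 0.1 mL mixture held bovine brain tubulin 1.0 µM, 1.0 M monosodium glutamate (pH 6.6), 1 mM MgCl2, 0.1 mM GTP, 5.0 µM [3H]colchicine, 5% DMSO and inhibitor at 5.0 µM. It was incubated 20 min at 37 °C, filtered through two DEAE-cellulose papers, washed with water and counted by liquid scintillation.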

In the case of `Oc1cc(-c2cccc(Cl)c2)nc2ncccc12`, the TGI in assay [1] was 1170 nM; in assay [2] it was 16600 nM; in [3] it was 16200 nM; in the assay with Tumor Cell line [5] it was 38900 nM; with Melanoma tumor cell line it was 97700 nM; in the assay on NSCLC it was 85100 nM. In addition, the TGI was 2630 nM in assay [6], 49000 nM in assay [7], 24000 nM with Tumor Cell line [8] and 31600 nM in assay [9]. For the same compound, the GI50 with CAKI-1 was 56.2 nM; in the assay on HCT-116 it was 28.8 nM; in the assay with HL-60 it was 10.5 nM; in the assay on Tumor Cell line [4], 229 nM; in the assay with MDA-MB-435, under 10 nM; in the assay with MDA-N it was 17.4 nM. Further, the GI50 in the assay with NCI-H460 is 87.1 nM; in the assay with OVCAR-3, 45.7 nM; with PC-3, 22.4 nM; in the assay on SF-295 it was 63.1 nM; in the assay with SK-MEL-5 it was 52.5 nM; in the assay on U-251, 145 nM. This compound had an IC50 against Tubulin of 1500 nM.

Turning to `COc1cc([C@@H]2c3cc4c(cc3[C@H](O)[C@H]3COC(=O)[C@H]23)OCO4)cc(OC)c1OC` [PODOFILOX], the “average log GI50” value in the assay with Tumor Cell line [10] is -7.54 M. The compound further showed an inhibition on Tubulin (Bos taurus) of 76%.

As a reminder, the TGI is the concentration at which net growth stops. Broadly, the GI50 is the concentration at which growth is held to half of that of the control. A word on the IC50: it is the concentration at which inhibition is half-maximal. As usually defined, the inhibition is the change of the read-out against control, counted positive when it falls.
